From article PMC5028098 (International Journal of Nanomedicine, 2016)

Assays:
Assay type in all cases: cell-based, human
MMP2 = experiment: Western blot of MMP2 in HUVECs incubated with TCM; settings: TCM 24 hours, dose-dependent for HBP
Method in brief: (§1)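 HUVECs (2×10^5) were grown to 90% confluence, starved 12 h in 2% serum, then incubated 24 h with conditioned medium from MDA-MB231 cells treated with graded test-peptide concentrations. Cells were lysed on ice. Equal protein (40 μg, Bradford) was run on 10% SDS-PAGE and blotted to nitrocellulose. Primary antibody incubation was 4 h at 4°C, followed by HRP anti-rabbit IgG (1:2,000). Bands were quantified by densitometry relative to untreated-medium control; three experiments, mean ± SD.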

HUVECs = experiment: Transwell migration; settings: HUVECs in TCM from treated MDA-MB231 cells, dose-dependent for HBP
MMP9 = experiment: Western blot of MMP9 in HUVECs incubated with TCM; settings: TCM 24 hours, decreased to a greater extent than MMP2 for HBP
Method in brief: as §1

In the case of VEGF, the “expression of MMP2 in HUVECs” value (MMP2) is reported as “not affected”, the “effect on migration / number of invasive ECs” value (HUVECs) is reported as “no inhibitory effect” and the “expression of MMP9 in HUVECs” value (MMP9) is reported as “not affected”.
